Consider nine compounds from ChEMBL document CHEMBL4725474, “Discovery of a Selective, Covalent IRAK1 Inhibitor with Antiproliferative Activity in MYD88 Mutated B-Cell Lymphoma” (ACS Med Chem Lett, 2020).

A word on the IC50: it is the concentration that inhibits the measured activity by half. The term EC50 denotes the concentration at which the effect is half-maximal.

Calls of active or inactive are those of the source. The rule behind the calls is not given here. Some results are limits rather than exact numbers.

Assay [1] addresses T1, Interleukin-1 receptor-associated kinase 1 (Homo sapiens, UniProt P51617). Description: Inhibition of wild-type human partial length IRAK1 (R194 to S712 residues) expressed in mammalian expression system by Kinomescan method.
Target sequence in this assay (P51617 whole entry, the tested form may be a part): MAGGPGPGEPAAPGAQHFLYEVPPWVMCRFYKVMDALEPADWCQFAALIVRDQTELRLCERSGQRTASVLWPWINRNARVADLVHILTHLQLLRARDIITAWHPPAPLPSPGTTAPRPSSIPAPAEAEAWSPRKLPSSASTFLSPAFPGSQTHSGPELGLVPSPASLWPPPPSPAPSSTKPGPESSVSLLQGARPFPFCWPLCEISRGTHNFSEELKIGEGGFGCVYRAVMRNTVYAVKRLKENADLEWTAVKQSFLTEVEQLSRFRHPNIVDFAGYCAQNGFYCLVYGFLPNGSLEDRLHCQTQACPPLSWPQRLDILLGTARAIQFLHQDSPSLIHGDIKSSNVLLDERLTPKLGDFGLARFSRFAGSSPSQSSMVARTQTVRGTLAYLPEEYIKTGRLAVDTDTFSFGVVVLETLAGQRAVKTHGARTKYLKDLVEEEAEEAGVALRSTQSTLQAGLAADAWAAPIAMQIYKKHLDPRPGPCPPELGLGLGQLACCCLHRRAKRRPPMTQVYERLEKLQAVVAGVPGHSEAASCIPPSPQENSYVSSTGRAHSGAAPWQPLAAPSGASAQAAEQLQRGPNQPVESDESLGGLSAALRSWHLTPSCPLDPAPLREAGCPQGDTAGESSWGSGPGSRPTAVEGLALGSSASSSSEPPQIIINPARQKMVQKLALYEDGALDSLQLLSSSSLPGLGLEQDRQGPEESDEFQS
Assay [2] has as its target T2, Interleukin-1 receptor-associated kinase 4 (Homo sapiens, UniProt Q9NWZ3).
T2 sequence (Q9NWZ3 whole entry): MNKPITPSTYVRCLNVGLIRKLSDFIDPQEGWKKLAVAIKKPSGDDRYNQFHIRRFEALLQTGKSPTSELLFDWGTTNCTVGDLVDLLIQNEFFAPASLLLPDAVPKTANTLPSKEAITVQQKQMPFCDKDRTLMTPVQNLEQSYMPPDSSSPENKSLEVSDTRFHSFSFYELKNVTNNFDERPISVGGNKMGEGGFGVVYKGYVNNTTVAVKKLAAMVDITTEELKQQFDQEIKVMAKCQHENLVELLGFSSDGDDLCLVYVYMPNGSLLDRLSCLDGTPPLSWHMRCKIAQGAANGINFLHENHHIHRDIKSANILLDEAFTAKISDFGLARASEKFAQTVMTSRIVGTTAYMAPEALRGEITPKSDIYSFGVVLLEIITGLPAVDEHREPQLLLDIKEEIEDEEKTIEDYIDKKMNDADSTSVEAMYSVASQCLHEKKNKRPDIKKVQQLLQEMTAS
Description: Inhibition of wild-type human partial length IRAK4 (M1 to S460 residues) expressed in mammalian expression system by Kinomescan method.

Assay [3] deals with T1, Interleukin-1 receptor-associated kinase 1. Description: Covalent binding affinity to recombinant IRAK1 (unknown origin) assessed as labeling at Cys307 residue site measured after 2 hrs by LC-MS analysis.
Target sequence in this assay (P51617 whole entry, looked up, the tested form may be a part): as the sequence (P51617 whole entry, the tested form may be a part) above
Assay [4] can be described thus: Cytotoxicity against human BCWM1 cells expressing MYD88 mutant assessed as cell killing measured after 72 hrs by CellTiter-Glo luminescent cell viability assay. It is filed as functional, cell-based. Particulars: BCWM1, 72 h. An outline of the steps: (§1)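 Cells were exposed to inhibitors for 72 h, and viability was read by CellTiter-Glo luminescence. EC50 values were derived from dose–response curves.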
A general note: In ATP-based viability assays light output follows the ATP content of the culture.

A short description of assay [5]: Cytotoxicity against human MWCL1 cells expressing MYD88 mutant assessed as cell killing measured after 72 hrs by CellTiter-Glo luminescent cell viability assay. It is filed as functional, cell-based. Summed up:
as §1

Assay [6] concerns TMD8. Description: Cytotoxicity against human TMD8 cells expressing MYD88 mutant assessed as cell killing measured after 72 hrs by CellTiter-Glo luminescent cell viability assay. It is filed as functional, cell-based. An outline of the steps: as §1
Assay [7] is described as follows: Cytotoxicity against human HBL1 cells expressing MYD88 mutant assessed as cell killing measured after 72 hrs by CellTiter-Glo luminescent cell viability assay. The class given is functional, cell-based. Summed up:
as §1

For assay [8], the system named is OCI-Ly3. Description: Cytotoxicity against human OCILY3 cells expressing MYD88 mutant assessed as cell killing measured after 72 hrs by CellTiter-Glo luminescent cell viability assay. The class given is functional, cell-based. Summed up: as §1
In assay [9] the test system is OCI-Ly7. Description: Cytotoxicity against human OCILY7 cells expressing MYD88 mutant assessed as cell killing measured after 72 hrs by CellTiter-Glo luminescent cell viability assay. The class given is functional, cell-based. Summed up:
as §1

Assay [10] relates to OCI-LY19. Description: Cytotoxicity against human OCILY19 cells expressing MYD88 mutant assessed as cell killing measured after 72 hrs by CellTiter-Glo luminescent cell viability assay. It is filed as functional, cell-based. An outline of the steps: as §1
Assay [11] deals with Ramos. Description: Cytotoxicity against human Ramos cells expressing MYD88 mutant assessed as cell killing measured after 72 hrs by CellTiter-Glo luminescent cell viability assay. It is filed as functional, cell-based. Summed up:
as §1

Assay [12] concerns RPMI-8226. Description: Cytotoxicity against human RPMI-8226 cells expressing MYD88 mutant assessed as cell killing measured after 72 hrs by CellTiter-Glo luminescent cell viability assay. It is filed as functional, cell-based. Summed up:
as §1

For assay [13], the target named is T2, Interleukin-1 receptor-associated kinase 4. Description: Inhibition of IRAK4 (unknown origin) using methylcoumarin-labeled peptide as substrate in presence of ATP by FRET assay.
Assay [14] concerns the target T3, Mitogen-activated protein kinase kinase kinase 19 (Homo sapiens, UniProt Q56UN5).
T3 sequence (Q56UN5 whole entry): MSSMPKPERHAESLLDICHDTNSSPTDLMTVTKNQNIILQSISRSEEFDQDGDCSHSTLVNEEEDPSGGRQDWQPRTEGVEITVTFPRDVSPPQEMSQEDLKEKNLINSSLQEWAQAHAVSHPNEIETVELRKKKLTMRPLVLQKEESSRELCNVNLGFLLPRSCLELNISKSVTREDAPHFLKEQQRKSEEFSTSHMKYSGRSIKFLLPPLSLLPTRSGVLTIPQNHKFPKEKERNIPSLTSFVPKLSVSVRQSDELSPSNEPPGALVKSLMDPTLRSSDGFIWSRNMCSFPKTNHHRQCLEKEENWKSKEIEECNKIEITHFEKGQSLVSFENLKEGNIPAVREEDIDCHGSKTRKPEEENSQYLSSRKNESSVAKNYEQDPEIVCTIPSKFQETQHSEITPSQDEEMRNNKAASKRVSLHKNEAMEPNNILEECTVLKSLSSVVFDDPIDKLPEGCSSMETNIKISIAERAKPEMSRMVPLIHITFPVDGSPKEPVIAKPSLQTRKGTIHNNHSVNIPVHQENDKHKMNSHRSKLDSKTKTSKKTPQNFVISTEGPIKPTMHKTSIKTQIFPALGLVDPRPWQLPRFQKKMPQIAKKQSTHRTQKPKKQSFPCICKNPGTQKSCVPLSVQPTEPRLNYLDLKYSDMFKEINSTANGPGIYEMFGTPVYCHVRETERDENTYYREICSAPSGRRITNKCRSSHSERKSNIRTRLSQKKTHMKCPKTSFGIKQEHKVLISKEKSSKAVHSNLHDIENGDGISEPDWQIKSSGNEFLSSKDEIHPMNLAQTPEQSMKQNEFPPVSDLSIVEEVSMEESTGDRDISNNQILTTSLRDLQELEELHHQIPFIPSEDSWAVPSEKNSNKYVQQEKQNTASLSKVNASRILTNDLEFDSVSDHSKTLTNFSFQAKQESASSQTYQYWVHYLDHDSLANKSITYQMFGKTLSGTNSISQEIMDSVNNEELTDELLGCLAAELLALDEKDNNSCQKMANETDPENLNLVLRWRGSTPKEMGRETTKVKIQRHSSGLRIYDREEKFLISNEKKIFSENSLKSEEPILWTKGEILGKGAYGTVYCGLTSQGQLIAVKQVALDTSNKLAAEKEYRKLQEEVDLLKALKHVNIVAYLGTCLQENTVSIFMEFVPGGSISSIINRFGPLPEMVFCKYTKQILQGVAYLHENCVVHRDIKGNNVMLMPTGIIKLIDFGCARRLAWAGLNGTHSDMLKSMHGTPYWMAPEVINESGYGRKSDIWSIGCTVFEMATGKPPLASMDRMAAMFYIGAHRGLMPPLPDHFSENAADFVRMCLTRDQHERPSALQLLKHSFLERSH
Description: Inhibition of wild-type human partial length YSK4 (T1019 to H1328 residues) expressed in mammalian expression system by Kinomescan method.

In assay [15] the target is T1, Interleukin-1 receptor-associated kinase 1. Description: Covalent binding affinity to recombinant IRAK1 (unknown origin) assessed as labeling at Cys302 residue site measured after 2 hrs by LC-MS analysis.
Target sequence in this assay (P51617 whole entry, looked up, the tested form may be a part): as the sequence (P51617 whole entry, the tested form may be a part) above
Assay [16] has the same target. Description: Inhibition of desthio-biotinylated JH-XIII-39-01 probe binding to IRAK1 in human BCWM1 cells assessed as blocking of IRAK1 pulldown at 5 to 10 uM measured after 90 mins by Western blot based pulldown assay. It is filed as cell-based. (A western blot detects proteins with antibodies after separation by electrophoresis.)
Target sequence in this assay (P51617 whole entry, looked up, the tested form may be a part): as the sequence (P51617 whole entry, the tested form may be a part) above
The target is the same in assay [17]. Description: Covalent binding affinity to recombinant IRAK1 (unknown origin) assessed as labeling at Cys302/Cys307 residue sites at ratio 3:1 measured after 2 hrs by LC-MS analysis.
Target sequence in this assay (P51617 whole entry, looked up, the tested form may be a part): as the sequence (P51617 whole entry, the tested form may be a part) above
Assay [18] has the same target. Description: Inhibition of recombinant IRAK1 (unknown origin) by Invitrogen adapta assay.
Target sequence in this assay (P51617 whole entry, the tested form may be a part): as the sequence (P51617 whole entry, the tested form may be a part) above
Assay [19] shares this target. Description: Inhibition of desthio-biotinylated JH-XIII-39-01 probe binding to IRAK1 in human BCWM1 cells assessed as blocking of IRAK1 pulldown at 5 uM measured after 90 mins by Western blot based pulldown assay. The class given is cell-based.
Target sequence in this assay (P51617 whole entry, looked up, the tested form may be a part): as the sequence (P51617 whole entry, the tested form may be a part) above
The mark [20] stands for this setting: Homo sapiens, MWCL1, 72 h, read-out: EC50.
Setting [21] is: Homo sapiens, TMD8, 72 h, read-out: EC50.
[22] abbreviates: Homo sapiens, HBL1, 72 h, read-out: EC50.
Setting [23] is: Homo sapiens, OCI-Ly7, 72 h, read-out: EC50.
Setting [24] is: Homo sapiens, OCI-LY19, 72 h, read-out: EC50.
Where [25] appears, read: Homo sapiens, OCI-Ly3, 72 h, read-out: EC50.
Setting [26] is: Homo sapiens, Ramos, 72 h, read-out: EC50.
Where [27] appears, read: Homo sapiens, RPMI-8226, 72 h, read-out: EC50.

With `COc1cc(N2CCOCC2)ccc1NC(=O)c1cccc(-c2ccn[nH]2)n1`, the IC50 came to 0.009 µM in assay [1] and 0.017 µM in assay [2].
In the case of `C=CC(=O)Nc1ccc(C(=O)Nc2ccc(NC(=O)c3cccc(-c4ccn[nH]4)n3)cc2)cc1`, in [3], the result was Active. In addition, the EC50 was 2.54 µM in [4]; 4.91 µM in assay [5] (setting [20]); 5.26 µM in assay [6] (setting [21]); 14.6 µM in assay [7] (setting [22]); “Not Active” in assay [8] (oci-ly3); 5.16 µM in [9] (setting [23]). The EC50 was 0.71 µM in assay [10] (setting [24]), “Not Active” in [11] (ramos) and “Not Active” in assay [12] (rpmi-8226).
Take `CN(C)C/C=C/C(=O)Nc1cccc(C(=O)Nc2ccc(Nc3nccc(-c4cccnc4)n3)cc2)c1`: the IC50 was 0.0142 µM in assay [1] and greater than 10 µM in [2].
Consider `C=CC(=O)Nc1cccc(C(=O)Nc2ccc(NC(=O)c3cccc(-c4ccn[nH]4)n3)cc2)c1`, for which the results for the IC50 in [13] and in [14] were greater than 10 µM and 0.057 µM, respectively. Further, in assay [15], the outcome was Active. For the same compound, the EC50 in [4] turned out to be 1.02 µM; in assay [5] (setting [20]) it was 3.88 µM; in [6] (setting [21]), 2.4 µM; in assay [7] (setting [22]), 12.1 µM; in [8] (setting [25]), 9.72 µM; in [9] (setting [23]), 2.39 µM. For the same compound, the half-maximal effective concentration (EC50) in assay [10] (setting [24]) amounted to 0.59 µM; in [11] (setting [26]), 1.79 µM; in [12] (setting [27]) it was 5.13 µM. The inhibition result in assay [16] was “Active”.
As to `CCC(=O)Nc1cccc(C(=O)Nc2ccc(NC(=O)c3cccc(-c4ccn[nH]4)n3)cc2)c1`, the EC50 in [4] was 19.9 µM; in [5] (mwcl1), “Not Active”; in assay [6] (tmd8), “Not Active”; in [7] (hbl1), “Not Active”; in assay [8] (oci-ly3) it was “Not Active”; in assay [9] (setting [23]) it was 20.7 µM. Further, the concentration for a half-maximal effect (EC50) is 7.79 µM in assay [10] (setting [24]), “Not Active” in assay [11] (ramos) and 31.1 µM in [12] (setting [27]).
Take `C=CC(=O)Nc1ccc(C(=O)Nc2cccc(NC(=O)c3cccc(-c4ccn[nH]4)n3)c2)cc1`: in assay [13], the IC50 is greater than 10 µM. Besides, in assay [17], the result was Active. Moreover, the EC50 in assay [4] was 418 µM; in assay [5] (mwcl1), “Not Active”; in [6] (tmd8) it was “Not Active”; in assay [7] (hbl1), “Not Active”; in assay [8] (oci-ly3), “Not Active”; in assay [9] (oci-ly7), “Not Active”. The EC50 result in assay [10] (oci-ly19), in [11] (ramos) and in assay [12] (rpmi-8226) was “Not Active” throughout.
On to `C=CC(=O)Nc1cccc(C(=O)Nc2cccc(NC(=O)c3cccc(-c4ccn[nH]4)n3)c2)c1`, for which, in assay [15], the outcome was Active. Moreover, the EC50 in [4] is 12.8 µM; in assay [5] (setting [20]) it was 29 µM; in [6] (tmd8), “Not Active”; in [7] (hbl1), “Not Active”; in [8] (oci-ly3), “Not Active”; in assay [9] (setting [23]) it was 16.1 µM. Moreover, the EC50 is 2.9 µM in [10] (setting [24]), “Not Active” in [11] (ramos) and “Not Active” in assay [12] (rpmi-8226). The inhibition entry in assay [16] was “Active”.
In the case of `CC1NC(=O)NC1CCCCCC(=O)NCCOCCOCCOCCNC(=O)CCN(C)C/C=C/C(=O)Nc1cccc(C(=O)Nc2ccc(NC(=O)c3cccc(-c4ccn[nH]4)n3)cc2)c1` (stereo not given), the IC50 in assay [18] was 0.07 µM.
Turning to `CN(C)C/C=C/C(=O)Nc1cccc(C(=O)Nc2ccc(NC(=O)c3cccc(-c4ccn[nH]4)n3)cc2)c1`, in assay [18], the IC50 was determined as 0.052 µM. Also, the EC50 was found to be 5.62 µM in assay [4]; 8.13 µM in [5] (setting [20]); 10.6 µM in [6] (setting [21]); 18.2 µM in assay [7] (setting [22]); 14.3 µM in assay [8] (setting [25]); 7.65 µM in [9] (setting [23]). The results for the EC50 in assay [10] (setting [24]), in assay [11] (setting [26]) and in [12] (setting [27]) were 1.8 µM, 6.99 µM and 19.8 µM, respectively. In addition, the inhibition entry in assay [19] was “Active”.
